Our source for the IC50, CL free and MRT values is ChEMBL document CHEMBL4152379, “Discovery of Pyrrolidine Sulfonamides as Selective and Orally Bioavailable Antagonists of Transient Receptor Potential Vanilloid-4 (TRPV4)” (J Med Chem, 2018).

For data set [1], the target named is T1, Short transient receptor potential channel 5 (Homo sapiens, UniProt Q9UL62).
T1 sequence (Q9UL62 whole entry): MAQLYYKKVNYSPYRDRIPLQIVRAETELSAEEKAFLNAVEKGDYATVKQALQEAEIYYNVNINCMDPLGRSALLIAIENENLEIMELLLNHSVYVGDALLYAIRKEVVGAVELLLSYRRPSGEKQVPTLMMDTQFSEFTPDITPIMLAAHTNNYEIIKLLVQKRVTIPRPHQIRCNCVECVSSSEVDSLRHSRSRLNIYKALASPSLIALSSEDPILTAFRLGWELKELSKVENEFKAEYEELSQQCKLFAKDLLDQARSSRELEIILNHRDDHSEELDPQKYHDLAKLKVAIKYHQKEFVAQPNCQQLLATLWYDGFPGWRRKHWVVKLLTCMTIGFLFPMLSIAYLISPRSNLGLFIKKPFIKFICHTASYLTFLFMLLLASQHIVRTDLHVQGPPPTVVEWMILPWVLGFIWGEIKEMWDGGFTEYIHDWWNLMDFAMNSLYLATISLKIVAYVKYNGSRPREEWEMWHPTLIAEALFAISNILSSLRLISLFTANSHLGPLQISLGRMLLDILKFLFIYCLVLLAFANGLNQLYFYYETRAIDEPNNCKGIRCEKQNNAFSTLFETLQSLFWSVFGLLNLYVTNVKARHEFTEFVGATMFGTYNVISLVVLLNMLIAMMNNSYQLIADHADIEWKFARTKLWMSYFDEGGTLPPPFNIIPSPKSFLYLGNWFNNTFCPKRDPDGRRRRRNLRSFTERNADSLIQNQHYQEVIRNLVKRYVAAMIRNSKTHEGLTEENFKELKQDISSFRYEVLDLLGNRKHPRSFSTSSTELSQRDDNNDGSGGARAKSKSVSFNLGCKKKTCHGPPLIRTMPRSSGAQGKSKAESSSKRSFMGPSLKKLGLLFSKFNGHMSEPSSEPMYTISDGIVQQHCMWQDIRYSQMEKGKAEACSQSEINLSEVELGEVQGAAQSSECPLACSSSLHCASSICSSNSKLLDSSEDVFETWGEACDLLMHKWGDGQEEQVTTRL
The data set can be described thus: Inhibition of TRPC5 (unknown origin).

Data set [2] deals with Transient receptor potential cation channel subfamily M member 4 (Homo sapiens, UniProt Q8TD43). In words: Inhibition of TRPM4 (unknown origin).
The target of data set [3] is T2, Short transient receptor potential channel 4 (Homo sapiens, UniProt Q9UBN4).
T2 sequence (Q9UBN4 whole entry): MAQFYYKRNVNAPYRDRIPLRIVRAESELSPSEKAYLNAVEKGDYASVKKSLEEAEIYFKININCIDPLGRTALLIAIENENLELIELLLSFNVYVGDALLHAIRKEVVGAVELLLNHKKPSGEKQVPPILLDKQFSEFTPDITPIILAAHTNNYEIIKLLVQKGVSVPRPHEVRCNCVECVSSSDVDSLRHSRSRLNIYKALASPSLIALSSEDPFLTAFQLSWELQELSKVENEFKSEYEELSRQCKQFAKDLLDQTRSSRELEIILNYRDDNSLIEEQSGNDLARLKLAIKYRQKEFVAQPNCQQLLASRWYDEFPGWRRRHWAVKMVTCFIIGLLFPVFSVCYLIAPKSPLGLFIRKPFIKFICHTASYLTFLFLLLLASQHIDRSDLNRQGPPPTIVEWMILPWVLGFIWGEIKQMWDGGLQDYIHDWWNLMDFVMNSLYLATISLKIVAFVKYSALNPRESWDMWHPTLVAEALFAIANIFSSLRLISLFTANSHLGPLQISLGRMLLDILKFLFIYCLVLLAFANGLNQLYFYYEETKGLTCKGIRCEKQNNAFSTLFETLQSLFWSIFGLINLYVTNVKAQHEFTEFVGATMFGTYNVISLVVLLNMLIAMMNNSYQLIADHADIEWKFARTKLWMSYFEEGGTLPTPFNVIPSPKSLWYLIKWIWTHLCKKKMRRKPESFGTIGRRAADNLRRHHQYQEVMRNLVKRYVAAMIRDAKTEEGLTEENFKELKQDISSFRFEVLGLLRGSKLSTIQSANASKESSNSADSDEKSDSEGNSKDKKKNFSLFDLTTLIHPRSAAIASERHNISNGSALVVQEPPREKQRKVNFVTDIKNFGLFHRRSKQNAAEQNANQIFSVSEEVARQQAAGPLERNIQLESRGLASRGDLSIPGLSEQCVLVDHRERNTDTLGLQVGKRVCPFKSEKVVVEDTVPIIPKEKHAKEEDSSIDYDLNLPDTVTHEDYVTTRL
The data set can be described thus: Inhibition of TRPC4 (unknown origin).

The species entered for a further data set is Rattus norvegicus. In words: Unbound clearance in Sprague-Dawley rat. To be noted: in vivo. Format: ADME, organism-based.
The target in data set [4] is Transient receptor potential cation channel subfamily M member 2 (Homo sapiens, UniProt O94759). The data set can be described thus: Inhibition of TRPM2 (unknown origin).
Data set [5] in a line: MRT in iv dosed Sprague-Dawley rat. The data set is classed as ADME, organism-based. To be noted: in vivo. In a few lines: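 Male Sprague-Dawley rats with femoral vein, femoral artery and gastric catheters; noncrossover design, 2 rats per route; cassette dosing of up to five compounds. i.v. target 1 mg/kg in 5% DMSO/20% Cavitron (pH 4), infused over 30 min. Oral gastric bolus target 2 mg/kg in 5% DMSO/6% Cavitron (pH 4). Plasma sampled to 24 h and measured by HPLC−MS/MS. Noncompartmental analysis; F from dose-normalized AUC(0−∞) relative to mean i.v. AUC.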

Data set [6] has as its target Transient receptor potential cation channel subfamily M member 8 (Homo sapiens, UniProt Q7Z2W7). The data set can be described thus: Inhibition of TRPM8 (unknown origin).
Data set [7] concerns the target Transient receptor potential cation channel subfamily V member 4 (Homo sapiens, UniProt Q9HBA0). In words: Antagonist activity at human TRPV4 expressed in BHK/AC9 or HEK MSR2 cells assessed as inhibition of GSK634775-induced Ca2+ flux pre-incubated for 10 mins before agonist addition by FLIPR assay.

Transient receptor potential cation channel subfamily M member 4, sequence (Q8TD43 whole entry): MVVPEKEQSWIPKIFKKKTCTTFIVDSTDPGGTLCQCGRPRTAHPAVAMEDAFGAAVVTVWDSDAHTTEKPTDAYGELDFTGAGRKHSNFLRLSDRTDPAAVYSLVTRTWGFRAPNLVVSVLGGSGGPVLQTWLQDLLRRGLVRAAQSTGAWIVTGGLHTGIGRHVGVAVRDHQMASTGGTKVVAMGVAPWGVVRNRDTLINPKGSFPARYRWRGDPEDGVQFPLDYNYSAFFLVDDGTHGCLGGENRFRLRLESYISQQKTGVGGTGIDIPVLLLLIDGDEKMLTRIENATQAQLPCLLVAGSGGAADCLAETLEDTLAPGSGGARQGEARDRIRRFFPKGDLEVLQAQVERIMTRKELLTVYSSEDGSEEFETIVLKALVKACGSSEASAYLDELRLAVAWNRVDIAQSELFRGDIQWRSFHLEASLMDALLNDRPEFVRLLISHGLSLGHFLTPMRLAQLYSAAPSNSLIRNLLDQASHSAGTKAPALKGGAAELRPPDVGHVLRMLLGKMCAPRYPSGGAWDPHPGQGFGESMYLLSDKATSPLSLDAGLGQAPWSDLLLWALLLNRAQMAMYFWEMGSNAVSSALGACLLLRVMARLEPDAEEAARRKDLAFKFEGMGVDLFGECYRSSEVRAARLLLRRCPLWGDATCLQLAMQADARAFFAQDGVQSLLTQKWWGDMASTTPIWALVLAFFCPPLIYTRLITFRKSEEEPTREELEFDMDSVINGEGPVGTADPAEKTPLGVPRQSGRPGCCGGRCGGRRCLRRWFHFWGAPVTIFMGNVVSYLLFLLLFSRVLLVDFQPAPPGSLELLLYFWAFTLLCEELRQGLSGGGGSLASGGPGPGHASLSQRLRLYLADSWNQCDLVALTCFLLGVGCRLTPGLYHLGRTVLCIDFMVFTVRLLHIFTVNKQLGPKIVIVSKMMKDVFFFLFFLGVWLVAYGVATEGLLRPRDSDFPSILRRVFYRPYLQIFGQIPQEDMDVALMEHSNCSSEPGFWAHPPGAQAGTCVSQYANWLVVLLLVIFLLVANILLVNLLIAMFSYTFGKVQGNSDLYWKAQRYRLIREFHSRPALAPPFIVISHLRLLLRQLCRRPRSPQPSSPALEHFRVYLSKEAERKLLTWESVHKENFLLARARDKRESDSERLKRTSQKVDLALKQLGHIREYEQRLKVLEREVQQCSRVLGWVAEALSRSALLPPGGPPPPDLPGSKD
Transient receptor potential cation channel subfamily V member 4, sequence (Q9HBA0 whole entry): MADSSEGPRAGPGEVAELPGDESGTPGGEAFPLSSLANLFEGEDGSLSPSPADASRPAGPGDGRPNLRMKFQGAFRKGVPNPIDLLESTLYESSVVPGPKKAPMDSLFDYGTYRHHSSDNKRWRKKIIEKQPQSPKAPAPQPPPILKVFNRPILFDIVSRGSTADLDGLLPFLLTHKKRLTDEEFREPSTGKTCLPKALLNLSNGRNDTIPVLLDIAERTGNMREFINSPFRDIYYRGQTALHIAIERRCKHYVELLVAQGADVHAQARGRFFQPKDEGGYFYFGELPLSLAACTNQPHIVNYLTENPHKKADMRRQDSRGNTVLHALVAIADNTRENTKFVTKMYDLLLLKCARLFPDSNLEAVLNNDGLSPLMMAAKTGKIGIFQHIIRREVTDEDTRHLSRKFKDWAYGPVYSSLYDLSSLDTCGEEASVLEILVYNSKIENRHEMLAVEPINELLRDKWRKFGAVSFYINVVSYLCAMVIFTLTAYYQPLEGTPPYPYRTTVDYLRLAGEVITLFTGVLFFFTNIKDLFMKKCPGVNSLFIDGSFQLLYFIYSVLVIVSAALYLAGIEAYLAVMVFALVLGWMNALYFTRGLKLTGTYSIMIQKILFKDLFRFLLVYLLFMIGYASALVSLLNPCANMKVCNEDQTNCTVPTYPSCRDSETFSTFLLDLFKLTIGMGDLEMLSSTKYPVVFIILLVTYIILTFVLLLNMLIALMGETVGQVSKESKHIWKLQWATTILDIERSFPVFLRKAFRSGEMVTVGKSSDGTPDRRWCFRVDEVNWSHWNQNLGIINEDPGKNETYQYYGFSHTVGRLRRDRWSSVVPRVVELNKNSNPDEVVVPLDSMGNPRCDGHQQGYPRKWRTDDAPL
Transient receptor potential cation channel subfamily M member 8, sequence (Q7Z2W7 whole entry): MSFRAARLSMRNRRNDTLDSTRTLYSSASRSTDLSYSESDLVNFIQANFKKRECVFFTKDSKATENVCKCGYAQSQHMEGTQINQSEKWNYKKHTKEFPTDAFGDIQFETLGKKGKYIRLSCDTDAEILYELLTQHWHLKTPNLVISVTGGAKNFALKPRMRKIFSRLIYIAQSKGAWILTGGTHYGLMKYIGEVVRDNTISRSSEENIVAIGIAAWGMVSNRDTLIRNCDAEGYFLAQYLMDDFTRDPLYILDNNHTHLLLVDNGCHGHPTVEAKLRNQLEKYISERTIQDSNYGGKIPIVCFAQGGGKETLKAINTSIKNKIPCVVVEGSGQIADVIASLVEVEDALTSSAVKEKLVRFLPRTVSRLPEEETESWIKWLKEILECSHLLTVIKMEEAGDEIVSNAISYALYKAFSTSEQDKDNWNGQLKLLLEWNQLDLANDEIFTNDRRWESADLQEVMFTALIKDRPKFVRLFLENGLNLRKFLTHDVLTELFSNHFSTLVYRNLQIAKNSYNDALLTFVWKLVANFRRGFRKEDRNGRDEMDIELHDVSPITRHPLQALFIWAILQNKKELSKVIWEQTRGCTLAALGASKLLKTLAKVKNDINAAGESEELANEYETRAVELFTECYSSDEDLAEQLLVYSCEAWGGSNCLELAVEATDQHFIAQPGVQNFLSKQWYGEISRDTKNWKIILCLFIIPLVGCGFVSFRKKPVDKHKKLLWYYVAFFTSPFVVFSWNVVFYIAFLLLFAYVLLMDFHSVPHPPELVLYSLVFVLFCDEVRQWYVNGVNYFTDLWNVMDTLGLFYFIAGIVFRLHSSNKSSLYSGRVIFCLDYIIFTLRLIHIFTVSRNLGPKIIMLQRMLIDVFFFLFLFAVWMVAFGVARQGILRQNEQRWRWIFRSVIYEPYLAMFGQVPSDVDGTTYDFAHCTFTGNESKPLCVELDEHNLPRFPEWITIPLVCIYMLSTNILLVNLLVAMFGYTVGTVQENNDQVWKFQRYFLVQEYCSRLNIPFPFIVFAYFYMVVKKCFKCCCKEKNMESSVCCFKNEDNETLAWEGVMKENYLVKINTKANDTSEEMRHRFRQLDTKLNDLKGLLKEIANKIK
Transient receptor potential cation channel subfamily M member 2, sequence (O94759 whole entry, the tested form may be a part): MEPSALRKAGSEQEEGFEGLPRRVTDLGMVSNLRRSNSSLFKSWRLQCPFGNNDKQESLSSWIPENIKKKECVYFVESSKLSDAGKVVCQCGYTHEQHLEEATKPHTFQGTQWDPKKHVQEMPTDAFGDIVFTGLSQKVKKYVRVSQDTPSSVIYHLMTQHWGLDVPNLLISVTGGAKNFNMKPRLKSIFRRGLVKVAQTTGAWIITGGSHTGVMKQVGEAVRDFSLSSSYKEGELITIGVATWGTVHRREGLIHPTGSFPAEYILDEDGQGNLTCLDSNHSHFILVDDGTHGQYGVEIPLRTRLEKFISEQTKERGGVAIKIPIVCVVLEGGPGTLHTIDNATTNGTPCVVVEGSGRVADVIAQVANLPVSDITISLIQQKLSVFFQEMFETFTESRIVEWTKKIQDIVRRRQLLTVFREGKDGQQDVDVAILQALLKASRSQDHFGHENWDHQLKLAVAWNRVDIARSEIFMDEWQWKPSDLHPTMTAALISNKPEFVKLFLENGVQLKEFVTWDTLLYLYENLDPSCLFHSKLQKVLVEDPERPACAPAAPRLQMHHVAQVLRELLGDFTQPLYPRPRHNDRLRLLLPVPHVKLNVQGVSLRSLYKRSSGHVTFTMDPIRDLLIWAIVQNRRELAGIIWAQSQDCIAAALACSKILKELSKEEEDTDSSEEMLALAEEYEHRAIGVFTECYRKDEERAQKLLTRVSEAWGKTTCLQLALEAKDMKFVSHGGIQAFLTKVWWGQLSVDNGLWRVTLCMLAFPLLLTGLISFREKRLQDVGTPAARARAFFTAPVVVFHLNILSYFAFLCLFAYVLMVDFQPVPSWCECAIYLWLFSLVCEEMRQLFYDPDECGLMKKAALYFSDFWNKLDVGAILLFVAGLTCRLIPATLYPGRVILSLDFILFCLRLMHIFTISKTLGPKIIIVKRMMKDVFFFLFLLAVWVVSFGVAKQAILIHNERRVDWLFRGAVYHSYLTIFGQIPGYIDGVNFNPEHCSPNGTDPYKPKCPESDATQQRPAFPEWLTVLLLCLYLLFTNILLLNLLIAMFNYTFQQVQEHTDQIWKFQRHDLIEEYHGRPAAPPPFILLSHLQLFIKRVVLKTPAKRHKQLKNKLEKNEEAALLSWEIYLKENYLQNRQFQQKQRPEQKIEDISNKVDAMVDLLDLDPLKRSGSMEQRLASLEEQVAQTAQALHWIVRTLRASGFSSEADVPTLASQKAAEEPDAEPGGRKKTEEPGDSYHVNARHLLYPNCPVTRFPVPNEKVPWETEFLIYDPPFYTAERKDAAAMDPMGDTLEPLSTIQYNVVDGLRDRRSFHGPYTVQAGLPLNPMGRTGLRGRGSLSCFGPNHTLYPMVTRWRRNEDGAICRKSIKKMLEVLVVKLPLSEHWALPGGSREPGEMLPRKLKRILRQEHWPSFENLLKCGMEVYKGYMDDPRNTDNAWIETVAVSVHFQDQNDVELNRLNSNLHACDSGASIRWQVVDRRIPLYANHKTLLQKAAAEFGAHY

With `N#Cc1ccc(O[C@H]2CN(S(=O)(=O)c3ccc(Cl)cc3Cl)C[C@@]2(O)CO)cc1F`, the half-maximal inhibitory concentration (IC50) in data set [1] is greater than 10 µM; in data set [2] it was greater than 10 µM; in data set [3], greater than 10 µM; in data set [4], greater than 10 µM; in data set [6], greater than 10 µM; in data set [7], 0.0025 µM. In the data set listed under Rattus norvegicus, this compound registered a CL free of 58 L/h/kg. In data set [5], this compound returned an MRT of 54 min.
